# Source: PubChem BioAssay
# Calls of active or inactive are those of the source.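 Rule for the calls, unless noted: active = fluorescence slope after compound addition differing from the mean of all tested samples at 99.7% confidence, mostly higher but some lower; inactive = the rest.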
# Experiments:
# [1] = inhibitors of TNFa-induced NFkB p65 translocation, primary screen, imaging, HUVEC, MLSMR starter and 10KST1 sets (AID 438;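 active = inhibition above 20% together with a positive visual image hit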;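 note: compound added about 3h40 before a 20 min TNFalpha stimulation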;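 for inhibition: signal is the nuclear over cytoplasmic p65 intensity ratio per well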); conditions: HUVEC TNFa-induced p65 nuclear translocation; cell count: measured here: nuclei count (cytotoxicity indicator), at 2.08 µM; inhibition: at 2 µM, stronger effect = higher value, 0% TNFa-plus-vehicle, 100% no-TNFa wells
# [2] = inhibitors of mutant huntingtin aggregation, primary screen, imaging, exon1htt(103Q)mCFP cells, high-content imaging (AID 483;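 active = visual image review flags a hit and inhibition of aggregation exceeds 20%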;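 note: compound exposure lasted 3 days before fixation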;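 for nuclei count: percent of the per-plate median nuclei count of sample wells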); conditions: exon1htt(103Q)mCFP cell line, aggregate imaging, at 2 µM; inhibition of aggregation: stronger effect = higher value; nuclei count: measured here: cell count, toxicity
# [3] = inhibitors of E-selectin induction by TNFa, primary screen, imaging, HUVEC, immunofluorescence, MLSMR starter and 10KST1 sets (AID 487;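 active = visually confirmed hit in the image check and inhibition above 20%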;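 for inhibition: signal is fraction of cell area covered by stained E-selectin grains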;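 for nuclei count: 100% = median nuclei count of all wells on the same plate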); conditions: HUVEC TNFalpha-induced E-selectin immunofluorescence imaging, at 2 µM; inhibition: stronger effect = higher value; nuclei count: measured here: cell number, toxicity
# [4] = target: Voltage-gated potassium channel subunit beta-2 (Rattus norvegicus) (UniProt P62483); test: KvBeta enzyme negative modulators, primary screen, biochemical, NADPH fluorescence (AID 622;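 active = fluorescence slope higher than the sample average by over 3 SD, cut at about -0.22 in these data, passing the limit was not always enough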;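 note: slope of raw intensity against log time taken from 70 to 1610 s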); conditions: recombinant KvBeta, 4-cyanobenzaldehyde reduction, at 10 µM, stronger effect = higher value
# Chain of Voltage-gated potassium channel subunit beta-2 (Rattus norvegicus) (P62483 whole entry, looked up): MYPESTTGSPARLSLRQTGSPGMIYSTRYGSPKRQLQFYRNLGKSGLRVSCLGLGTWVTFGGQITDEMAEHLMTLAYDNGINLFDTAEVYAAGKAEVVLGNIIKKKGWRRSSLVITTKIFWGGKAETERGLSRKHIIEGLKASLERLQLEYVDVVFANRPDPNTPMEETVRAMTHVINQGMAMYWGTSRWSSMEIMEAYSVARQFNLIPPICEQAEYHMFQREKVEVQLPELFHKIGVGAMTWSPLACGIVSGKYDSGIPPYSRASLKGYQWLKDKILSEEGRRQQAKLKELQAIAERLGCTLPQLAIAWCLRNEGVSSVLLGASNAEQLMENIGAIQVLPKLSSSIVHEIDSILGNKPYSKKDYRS
# [5] = target: Voltage-gated potassium channel subunit beta-2 (Rattus norvegicus) (UniProt P62483); test: KvBeta positive modulators, primary screen, biochemical, NADPH fluorescence (AID 623;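 active = NADPH fluorescence slope more negative than the mean of all samples by about 3 SD, 99.7% confidence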;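 note: fluorescence intensity change per second fitted from 20 to 320 s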); conditions: Recombinant KvBeta, NADPH fluorescence decrease slope, 10 min; at 10 µM; stronger effect = lower value
# [6] = target: Muscarinic acetylcholine receptor M4 (Homo sapiens) (UniProt P08173); test: compounds altering M4/GIRK thallium flux, either direction, primary screen, M4 allosteric agonist project, cell-based, HEK293 M4/GIRK, BTC-AM (AID 625); conditions: at 10 µM, actives lie on both sides;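 note: thallium influx through GIRK channels coupled to M4 in HEK293 cells with BTC-AM dye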
# Chain of Muscarinic acetylcholine receptor M4 (Homo sapiens) (P08173 whole entry, looked up): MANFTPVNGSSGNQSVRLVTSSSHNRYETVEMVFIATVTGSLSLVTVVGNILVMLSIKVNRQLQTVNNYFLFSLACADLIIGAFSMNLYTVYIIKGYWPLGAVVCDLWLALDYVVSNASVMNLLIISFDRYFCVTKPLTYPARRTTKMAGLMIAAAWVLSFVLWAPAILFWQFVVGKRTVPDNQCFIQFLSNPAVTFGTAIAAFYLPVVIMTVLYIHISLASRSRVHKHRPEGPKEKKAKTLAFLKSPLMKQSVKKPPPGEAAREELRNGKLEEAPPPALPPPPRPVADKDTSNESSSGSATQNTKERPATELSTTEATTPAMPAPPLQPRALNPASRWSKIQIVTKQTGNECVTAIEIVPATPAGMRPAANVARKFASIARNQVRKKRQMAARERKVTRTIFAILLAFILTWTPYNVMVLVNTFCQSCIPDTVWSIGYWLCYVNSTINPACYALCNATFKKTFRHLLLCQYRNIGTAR
# Procedure, shortened: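 Material: HEK293 cells with M4 receptor and GIRK channels; Times: cells overnight at 37 °C, BTC-AM loading 1 h, reads 2 min total; Technique: kinetic BTC-AM fluorescence sampled at 1 Hz, 10 s pre-addition baseline; Read-out basis: slope over 15–24 s of trace normalized to starting intensity; Controls: carbachol positive, DMSO negative.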
# [7] = inhibitors of Sendai virus-induced IRF3 signaling, primary screen, TLR/RLR signaling modifier project, cell-based, Sendai virus stimulus, luciferase, 10K MLSCN set (AID 602276;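 active = inhibition at or above 50% at 10 µM; inactive = inhibition below 50%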;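 note: firefly luciferase from ISG56 promoter only with Renilla not read in this screen; 0% = Sendai virus plus DMSO and 100% = medium plus DMSO without virus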); conditions: HEK293 RL24 IRF3 luciferase reporter, at 10 µM, stronger effect = higher value
# [8] = inhibitors of poly I:C-induced TLR3 signaling, primary screen, cell-based, poly I:C stimulus, luciferase, 10K MLSCN set (AID 602277;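 active = inhibition of the reporter signal at or above 50%; inactive = inhibition below 50%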); conditions: HEK293-TLR3 RL24 IRF3 luciferase reporter, at 10 µM, stronger effect = higher value
Compound,cell count [1],inhibition [1],inhibition of aggregation [2],nuclei count [2] [%],inhibition [3],nuclei count [3] [%],fluorescence slope [4],NADPH fluorescence slope [5],fluorescence slope [6],inhibition [7],inhibition [8]
Cc1ccc(OC(=O)CCc2c(C)nc3ncnn3c2C)cc1,634,-10.5% (inactive),18.7% (inactive),130,-84.1% (inactive),112,-0.551 (inactive),9.9e-06 (inactive),0.00538 (inactive),0.226% (inactive),8.51% (inactive)
Cc1cc(O)c(C2(C(F)(F)F)NCCNC2=O)cc1C (stereo not drawn),560,4.7% (inactive),24.3% (inactive),84.5,63.7% (inactive),63.2,-0.576 (inactive),1e-05 (inactive),0.00721 (inactive),17.6% (inactive),29.3% (inactive)
c1ccc2c(c1)ccc1nnc(-c3ccc4c(c3)OCO4)n12,338,-1.7% (inactive),18.1% (inactive),87.8,-25.6% (inactive),108,-0.58 (inactive),1.5e-05 (inactive),0.00599 (inactive),-1.33% (inactive),25.4% (inactive)
Cn1c(C(=O)NCC2CCCO2)cc2c(=O)[nH]c3ccccc3c21 (stereo not drawn),334,11.8% (inactive),-27.1% (inactive),114,47.5% (inactive),76.8,-0.355 (inactive),-5.9e-05 (inactive),0.00794 (inactive),-11.9% (inactive),-5.12% (inactive)
CCN(CC)C(=O)c1ccc(NS(=O)(=O)c2ccccc2)cc1,444,0.9% (inactive),-9.8% (inactive),112,-22.4% (inactive),117,-0.478 (inactive),-0.000282 (inactive),0.0035 (inactive),-7.99% (inactive),-12.2% (inactive)
O=C1c2ccccc2NC(c2ccco2)N1O (stereo not drawn),426,3% (inactive),-3.7% (inactive),110,-169% (inactive),132,-0.579 (inactive),-2.1e-05 (inactive),0.006 (inactive),8.36% (inactive),10.8% (inactive)
O=C(CN1CCC(n2nnc3cc(F)ccc32)CC1)Nc1ccc2c(c1)CCC2,590,-57.1% (inactive),-14.1% (inactive),112,-84.4% (inactive),108,-0.364 (inactive),-1.5e-05 (inactive),0.00687 (inactive),14.8% (inactive),1.94% (inactive)
Cc1cc(NCCCn2ccnc2)n2c(nc3ccccc32)c1C#N,276,-23.5% (inactive),17.7% (inactive),70.2,16.6% (inactive),80.2,-0.501 (inactive),2e-06 (inactive),0.00606 (inactive),-6.75% (inactive),-0.197% (inactive)
CCOC(=O)N1CCC(NC(=O)c2ccc(OC)c(CN3CC(=O)N4CCCC4C3=O)c2)CC1 (stereo not drawn),532,-18.9% (inactive),2.9% (inactive),98,-71.7% (inactive),94.9,-0.447 (inactive),-4.9e-05 (inactive),0.00582 (inactive),13.2% (inactive),24.9% (inactive)
CCNc1nc(NCC)n2c(SCc3nc4ccccc4c(=O)[nH]3)nnc2n1,554,-3.9% (inactive),9.2% (inactive),84.7,-31.4% (inactive),113,-0.539 (inactive),-0.000149 (inactive),0.00293 (inactive),-0.856% (inactive),-4.01% (inactive)
C=CCN1C(=O)/C(=C2\SC(N3CCOCC3)=NC2=O)c2cc(Br)ccc21,418,3.5% (inactive),22.3% (inactive),100,-76% (inactive),86.1,-0.519 (inactive),-8.4e-05 (inactive),0.00286 (inactive),-11.1% (inactive),-37.3% (inactive)
CCOc1ccccc1Nc1ncnc2ccccc12,394,9.3% (inactive),8% (inactive),93.2,-40.8% (inactive),120,-0.548 (inactive),-1.6e-05 (inactive),0.00457 (inactive),5.79% (inactive),-12% (inactive)
Cn1c(CN2CCOCC2)nc2cc(NC(=O)c3ccccc3Cl)ccc21,463,7.9% (inactive),-4.3% (inactive),102,-19.9% (inactive),113,-0.588 (inactive),-2.3e-05 (inactive),0.00633 (inactive),8.55% (inactive),2.36% (inactive)
Cc1nn(-c2ccccc2)c(Cl)c1C1C(C#N)=C(N)OC2=C1C(=O)CC(C)(C)C2 (stereo not drawn),378,5.6% (inactive),-4.8% (inactive),100,-110% (inactive),113,-0.577 (inactive),-3.7e-05 (inactive),0.00783 (inactive),6.31% (inactive),31.1% (inactive)
Cc1ccc(S(=O)(=O)n2nc(OC(=O)c3ccco3)cc2N)cc1,512,-8.3% (inactive),-12% (inactive),115,-8.9% (inactive),150,-0.554 (inactive),-9.4e-05 (inactive),0.00488 (inactive),-8.24% (inactive),-6.95% (inactive)
Cc1ccc(C(=O)CSc2nnc(CNc3ccc(C)cc3C)o2)cc1,553,-7.3% (inactive),19.7% (inactive),97.5,-124% (inactive),193,-0.477 (inactive),-8.9e-06 (inactive),0.00488 (inactive),6.54% (inactive),-0.256% (inactive)
CS(=O)(=O)N(CC(=O)N1CCCCCC1)c1ccccc1,324,-0.2% (inactive),1.9% (inactive),82.8,-11.6% (inactive),106,-0.452 (inactive),-3.4e-05 (inactive),0.00505 (inactive),11.4% (inactive),8.59% (inactive)
CCOC(=O)CNS(=O)(=O)c1c(C)noc1C,562,-2.5% (inactive),-0.2% (inactive),108,-40.9% (inactive),105,-0.441 (inactive),-0.000338 (inactive),0.00456 (inactive),1.51% (inactive),2.6% (inactive)
CC(=O)c1c(C)nc(C)nc1NC(=O)Cc1ccccc1,234,-4.4% (inactive),37.5% (inactive),79.9,2.9% (inactive),84.4,-0.566 (inactive),-4.2e-05 (inactive),0.00735 (inactive),12.7% (inactive),20.5% (inactive)
Cc1cc(C)c2nc(N)sc2c1,615,6.3% (inactive),31.1% (inactive),67.2,16% (inactive),107,-0.281 (inactive),-1.5e-05 (inactive),0.00618 (inactive),-28.1% (inactive),-46.7% (inactive)
O=c1c2c(nc3nc(COc4ccccc4)[nH]n13)CCC2,305,5.6% (inactive),19.9% (inactive),100,-89.8% (inactive),102,-0.539 (inactive),-9.7e-06 (inactive),0.00436 (inactive),15.2% (inactive),18% (inactive)
COc1ccc(NC(=O)Nc2cc(C)ccc2OC)cc1,217,8.3% (inactive),-1.8% (inactive),98.6,-133% (inactive),120,-0.422 (inactive),-0.00041 (inactive),0.00547 (inactive),-39.1% (inactive),-80.2% (inactive)
COc1cccc(C(=O)CSc2nnc(COc3cccc4cccnc34)o2)c1,558,-6.3% (inactive),-10.3% (inactive),117,-1.4% (inactive),197,-0.51 (inactive),3.4e-05 (inactive),0.00397 (inactive),-8.03% (inactive),-13.7% (inactive)
CC(C)=CCSc1nnc(CCNC(=O)OC(C)(C)C)o1,391,14.5% (inactive),17.1% (inactive),90,22.3% (inactive),95.7,-0.402 (inactive),8.7e-05 (inactive),0.00571 (inactive),9.62% (inactive),12.6% (inactive)
[O-][n+]1onc2c1CCc1nnc(-c3ccccc3)cc1-2,320,-0.8% (inactive),7.5% (inactive),102,-7.3% (inactive),123,-0.598 (inactive),2.3e-05 (inactive),0.00387 (inactive),-0.775% (inactive),-6.53% (inactive)
CC(=O)Nc1ccc(Oc2cc(C#N)c(C#N)cc2N2CCCCCC2)cc1,305,-7.7% (inactive),-9.6% (inactive),91.5,-62.5% (inactive),127,-0.377 (inactive),2.3e-05 (inactive),0.00486 (inactive),13.8% (inactive),21.8% (inactive)
Cc1nc(SCC(=O)c2c[nH]c3ccccc23)n[nH]1,339,-6.5% (inactive),-7.8% (inactive),103,-81.8% (inactive),76.3,-0.472 (inactive),-6.1e-05 (inactive),0.00544 (inactive),17.1% (inactive),14.3% (inactive)
O=S(=O)(c1ccccc1)N1CCSC1c1ccco1 (stereo not drawn),444,1.2% (inactive),7% (inactive),100,33.5% (inactive),102,-0.555 (inactive),-4e-05 (inactive),0.00572 (inactive),-30.7% (inactive),-9.12% (inactive)
